# Cl transport mod: modulators of human KCC2 chloride dependent transport | KCC2 cells, thallium flux FluoZin-2 fluorescence | 190,000 tested, 2.2% active | Q9H2X9 | AID 1456 | B-score of Tl+ flux slope (higher = more flux/activation; lower = inhibition) at 10 µM;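 active means thallium flux slope and its plate-corrected score both differing from the plate sample mean at a set confidence after two filtering rounds, in either direction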;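 further: slope of fluorescence scaled to starting intensity during 10 to 20 s after thallium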
# KCNQ1 pot: potentiates or activates the human KCNQ1 potassium channel. 310,000 tested, 0.35% active. B-score at 10 µM. P51787. CHO-K1 KCNQ1, thallium flux FluxOR fluorescence; active compounds read high. AID 2648;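 active means fluorescence ratio B-score, a plate-corrected score, at least three library SD, with initial intensity B-score within 5 SD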
#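 System: CHO-K1 cells stably expressing KCNQ1 / Medium: assay buffer for compound exposure, DMSO matched across wells / Reagent: thallium- and potassium-containing depolarizing buffer / Compound: one concentration, matched DMSO / Incubation: 20 min compound pretreatment at room temperature / Measured by: kinetic FluxOR fluorescence, 10 s baseline plus 110 s post-stimulus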
# hERG protect: shields human hERG channel from block by proarrhythmic agents; CHO-hERG, FluxOR thallium flux, dofetilide IC70 present; activation (rescue from dofetilide block), less the hit threshold, % at 10 µM; 310,000 tested, 0.51% active;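 active means activation above the mean of controls blocked by dofetilide plus 5 SD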;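 further: thallium influx through hERG after potassium depolarization seen as dye fluorescence rise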
# KCNQ1 inh: inhibitors of human KCNQ1 potassium channel. P51787. CHO-K1 KCNQ1, FluxOR thallium flux fluorescence; active compounds read high. B-score at 10 µM. 310,000 tested, 1.3% active. AID 2642;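 active means compounds whose thallium flux B-score, printed positive for inhibition, exceeds three library SD while starting fluorescence stays within three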;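 further: channel opened by potassium depolarization with thallium stimulus after 20 min compound exposure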
# AI-2 QS mod: modulators of Vibrio harveyi AI-2 quorum sensing system | Vibrio harveyi JMH597 AI-2 luminescence/OD600 ratio, 9 h; active compounds read low; strain lacks LuxN and CqsS sensors; 0 = neutral-control median | activity change, % at 7.5 µM | 300,000 tested, 0.4% active | AID 2094; in the data active means activity change below about -75%, passing the limit was not always enough;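 further: luminescence divided by OD600 gain over 9 h not by final OD600 alone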
# Mot1-301 SUMO: inhibitors of SUMOylation pathway: yeast Mot1-301 growth rescue. S. cerevisiae Mot1-301 growth rescue, ATP luminescence, 38.5C; percent above DMSO median, 100 means doubled. growth rescue, % at 18.8 µM. 320,000 tested, 1% active;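 active means every valid replicate shows activation above 250% relative to neutral control wells; inactive means the rest, any valid replicate at or below 250%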;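 further: OY570 slx delta 5 strain wells were the positive control but not used for scaling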
# Yeast Mot1 SUMO: inhibits SUMO pathway, affecting Mot1-301 yeast growth. 2,300 tested, under 10 active. S. cerevisiae Mot1-301 galactose growth, ATP luminescence, 24 h; -100 = growth of slx-deleted rescue strain. growth activity, percent, % at 42 µM. shares compounds with Mot1-301 SUMO;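 active means Signal drops as the depositor expects, and the fitted half-maximal dose is no more than ten times the top valid tested dose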;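 further: more negative values mean stronger growth rescue toward the control strain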
# The depositor's hits bear a star; i = inactive; x = no result shown; + = active, no number. A selection: hits, their analogues and other compounds. The true share with any hit is near 4.2%.
SMILES,Cl transport mod,KCNQ1 pot,hERG protect,KCNQ1 inh,AI-2 QS mod,Mot1-301 SUMO,Yeast Mot1 SUMO
CC[n+]1c(/C=C/N(C)c2ccccc2)n(-c2ccccc2)c2ccc(-c3nc4ccccc4s3)cc21,x,i,-31,15*,-8,501*,-1
COc1ccc(/C=C/C(=O)c2ccc(C)c([N+](=O)[O-])c2)cc1O,-0.28,i,-13,i,13,27,x
CCOc1ccc(-n2cc(C(=O)NCCOC)c3cc(OC)c(OC)cc3c2=O)cc1,x,i,-4,i,15,810*,0
Fc1ccccc1Nc1n[nH]c(=S)s1,-3.5,i,-8,i,10,-9,x
Cc1ccccc1CS(=O)(=O)Cc1ccc(C(=O)NCC2CCCO2)o1 (stereo not given),x,i,-8,i,9,0,x
O=C(COc1ccccc1)NCCS(=O)(=O)N1CCN(c2ccccc2)CC1,x,i,-12,i,13,380*,0
COc1ccccc1S(=O)(=O)Cc1ccc(C(=O)N2CCN(c3ccccn3)CC2)o1,-0.43,x,x,x,x,-18,x
CNC(=O)CSCc1cnn(-c2ccccc2)c1-n1cccc1,0.85,i,-5,i,6,8,x
COC(=O)c1cc(N=Nc2c(C)[nH]c3ccccc23)cc(C(=O)OC)c1,-0.51,i,-7,i,24,945*,0
Cc1c(C(=O)Nc2cccc(F)c2)cnn1-c1ccccc1,x,i,-7,i,5,805*,-1
CCOC(=O)C1=C(c2ccccc2)N2CCN=C2S1,1.4,x,x,x,x,x,x
Cc1ccccc1C(=O)NNC(=O)/C=C\C(=O)O,-1,i,-10,i,-6,792*,0
O=C(O)c1cc2c([nH]c1=O)CCCC2,0.1,i,-7,i,7,-13,x
Cc1ccc(C)c(NC(=O)COC(=O)c2ccc3c(c2)OCO3)c1,-0.25,i,-4,i,-6,975*,0
CC1CCN(C(=O)Cn2cnc3c2c(=O)n(C)c(=O)n3C)c2ccccc2S1 (stereo not given),x,i,1,i,15,761*,0
Cc1[nH]c2ccccc2c1N=Nc1ccccc1C(=O)O,-1.2,i,-4,i,10,-1,x
CC1CCCC2(C1)NC(=S)N(c1ccccc1)N2 (stereo not given),0.3,i,-4,i,3,122,x
CC1=C(C(=O)OCc2ccccc2)C(c2cccc(F)c2)NC(=O)N1 (stereo not given),x,i,0,i,65,611*,0
CCOC(=O)c1cc2sc(C)cc2n1CC(=O)Nc1ccc2c(c1)OCCO2,x,i,-1,i,14,784*,0
CN(C)C1(CNC(=O)C2CCN(S(=O)(=O)c3c(Cl)cccc3Cl)CC2)CCCCC1,x,i,-12,i,27,68,x
CC(=O)c1ccc(S(=O)(=O)N2CCN(C(=O)CSc3ccc(C)c(C)c3)CC2)cc1,x,i,-8,i,28,15,x
COc1cccc(/C=N/NC(=O)CCn2cnc3ccccc32)c1,0.95,i,-4,i,6,479*,0
Nc1nnc(COc2ccc(Br)cc2Br)s1,x,i,4,i,37,+,1
N#Cc1ccc2[nH]c(CO)c(-c3ccccc3)c2c1,x,i,-15,i,15,+,-1
Cc1cc(NC(=O)Cc2ccccc2[N+](=O)[O-])no1,x,i,-3,i,32,75,x
Cc1ccc(-c2noc(CNS(=O)(=O)c3ccccc3)n2)cc1,x,i,-8,i,-26,11,x
O=C(NCCc1ccc(Cl)cc1)c1ccc(Br)s1,x,i,-11,i,30,-2,x
CCc1c(O)nc(SCC(=O)Nc2ccc(Br)cc2)n(-c2ccc(C)cc2)c1=O,x,i,-4,i,19,-5,x

# Screening data from PubChem.
